48 sequences from the EternaBench riboswitch data can be followed below.

The test system of this data set is MS2 coat protein. Kind of data set: apparent Kd, MS2 coat protein; higher = weaker binding; RNA-MaP array; FMN 200 µM where present. The method, boiled down: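 Apparent Kd: the median of filtered binding-curve fits from single clusters. Designs were transcribed on Illumina sequencing-chip clusters by stalled E. coli RNA polymerase and titrated with SNAP-549-labelled MS2 coat protein from 0.7 or 1.5 nM, doubling to 3 µM, in 100 mM Tris-HCl pH 7.5, 80 mM KCl, 4 mM MgCl2, BSA, DTT, yeast tRNA and Tween-20. Each series ran without and then with constant ligand, and green signal was normalised to red-channel RNA signal and control-cluster median Fmax.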

Setting [1] is: designed as: ON switch for flavin mononucleotide, no ligand.
Setting [2] is: ligand present: flavin mononucleotide, designed as: ON switch for flavin mononucleotide.
Setting [3] is: designed as: OFF switch for flavin mononucleotide, no ligand.
Where [4] appears, read: ligand present: flavin mononucleotide, designed as: OFF switch for flavin mononucleotide.

What is called apparent Kd is a dissociation constant that holds for the conditions of the assay. On to “CACAGGGAUUCAGGAUAUAUUAGCCGAGGCCGCGUAGAAGGGAAAUCCUGACAUGAGGAUCACCCAUGUUGACCCGCCUUCCAU”, for which the “apparent Kd” value reads like this: under setting [1], 52.8 nM; under setting [2], 62.5 nM.
For the sequence “GCUGUCGUAUGAGGAUAUGGUCAGCUUUGCUGACCAGAAGGCAUGUCAAUAGACAUGAGGAUCACCCAUGUAGUAAAGACAGCA”, the “apparent Kd” value worked out at 402 nM under setting [1] and 39 nM under setting [2].
For “CGCUCAGAGAACGAUACGAAUAGACAUGAGGAUCACCCAUGUAGAAGGACAACGGAAUAAACGUUGUAGGAUAUACAUUUAGCG”, the “apparent Kd” value under setting [3] came out at 24.6 nM and the “apparent Kd” value under setting [4] came to 52.6 nM.
The matching figures for “GUGCAACAUGAGGAUCACCCAUGUCAGGAUAUGCGAAUUUCAUCAAAAGAUGAAAUUUGCAGAAGGGACUGCAC”: 19 nM and 22.8 nM.
Turning to “GGGCUGUCAGGAUAUGGGCUCGGGCUCGAAAGGGCUCGGGCUCAGAAGGGACAUGAGGAUCACCCAUGUGGCCC”, the “apparent Kd” value was 35.7 nM under setting [3] and 32.8 nM under setting [4].
For “UUUAUUUUGCAAGGAUAUGUUUAAUUUUAGUUUCCUUAUACAUGAGGAUCACCCAUGUUAUACUUACAGAAGGUGCAUAAUUUU”, the “apparent Kd” value reads like this: under setting [3], 81.6 nM; under setting [4], 59 nM.
Take “UUGGACGUCGUAGGAUAUGUAGGAUAUUCCUACAUGAGGAUCACCCAUGUUGACAUGGAAGAAGGACAGAAGGACGAUGUCCAU”: the “apparent Kd” value reads like this: under setting [1], 566 nM; under setting [2], 14.2 nM.
The matching figures for “UUAAUUAUACAAGGAUAUCUAUUGUAGUUUCGACUGACAUGAGGAUCACCCAUGUAAAUAUGUUAAGAGAAGGUGUAUUUUAAA”: 56.8 nM and 40.4 nM.
For the sequence “CGCAAGUCAGGAUAUUCGACUGGUCCAUCUGUGGAUUUGUAGGAGAAGGGACAUGAGGAUCACCCAUGUUUGUU”, the “apparent Kd” value stood at 30.6 nM under setting [3] and 23.9 nM under setting [4].
For “GGGCUGUCAGGAUAUGCUAGUGCUAGUGAAAGCUAGUGCUAGUAGAAGGGACAUGAGGAUCACCCAUGUGGCCC”, the “apparent Kd” value reads like this: under setting [3], 31.4 nM; under setting [4], 30.9 nM.
The matching figures for “CCUCAUAUUUAGGAUAUGAUGGGUUAUUAUUCGUUAGAAGGAGGUACAUGAGGAUCACCCAUGUCCCGUUUGGG”: 34.2 nM and 32.9 nM.
Taken in the same sequence, the figures for “UUAAUUAAUUAAUUGCAGAAUUACAUGAGGAUCACCCAUGUAUAGGAUAUCGUCAGGAAUACUGACGAGAAGGAUACAUACUGC” were 17.9 nM and 26.6 nM.
Taken in the same sequence, the figures for “ACAGCGGCAGGAUAUGCAUGCUCCGACUUAUGCCGACAAAGACAUGAGGAUCACCCAUGUAGAAGGGCCAGCGG” were 23.1 nM and 22.8 nM.
As to “CUUUAGUGAGGAUAUCUGGCUUCGAUCGUGAGAUCGAGGCUAGAGAAGGCACAUGAGGAUCACCCAUGUUCCUU”, the “apparent Kd” value reads like this: under setting [3], 15.4 nM; under setting [4], 34.7 nM.
Take “GGACAUGUCGUUUACAUGAGGAUCACCCAUGUCGAUGGACAUGAGGAUAUCGAUACGAAUCGUAUCGAGAAGGCAUGCAUGUCC”: the “apparent Kd” value came out at 42.8 nM under setting [1] and 18.5 nM under setting [2].
With “CCCAACGUAACGCCACGUUGAGAGCAGGAUAUUCCGCCGUGAUCUACAUGAGGAUCACCCAUGUGGAAGAAGGGCUACACAAAA”, the “apparent Kd” value under setting [3] was 16.3 nM and the “apparent Kd” value under setting [4] came out at 146 nM.
Take “UAUAUAUAGGCAGGAUAUACAUGAAUAUAUAUAAUAUAAUAUAAUGUAACAUGAGGAUCACCCAUGUAGAAGGGCCAAUAUAUA”: the “apparent Kd” value under setting [3] came to 30.6 nM and the “apparent Kd” value under setting [4] was found to be 59.9 nM.
For “GUGCCGAACCUAGGAUAUCUUAUCGGGUUCCGCCGUGGCUUAGCGACAUGAGGAUCACCCAUGUAAGAGAAGGAGGUGGUGGAG”, the “apparent Kd” value under setting [3] turned out to be 299 nM and the “apparent Kd” value under setting [4] stood at 259 nM.
With “AAACCACAUGAGGAUCACCCAUGUGAGGAUAUGAUACUAUGUACUUCGGUACAUAGUAUCAGAAGGCAUGUGGA”, the “apparent Kd” value is, setting by setting: under setting [3], 180 nM; under setting [4], 130 nM.
Turning to “UAGUAUUAACGAGGAUAUAAUAUGUUCAAUUUUUUAUAUUGUUUACAUGAGGAUCACCCAUGUUAUUAGAAGGCGUAUGGGAUU”, the “apparent Kd” value runs as follows: under setting [1], 67.2 nM; under setting [2], 58.8 nM.
As to “UUAUUGUGAGGAUAUCCAAUAUAUGACAUGAGGAUCACCCAUGUUUCCACUCGUACCUCCGGAGAAGGCACUUAUU”, the “apparent Kd” value under setting [3] was 32.7 nM and the “apparent Kd” value under setting [4] stood at 29.4 nM.
For “GGGCUCCCGCAGAAGGUGACAAAGUGUUCAUGUCAAGGAUAUGUGGUUCACAUGAGGAUCACCCAUGUAGGGCCCGUUAGGAAC”, the “apparent Kd” value is 97.3 nM under setting [1] and 23.9 nM under setting [2].
With “CCAGAAUAGAAGGAUAUCGUGCUAUAGAGCGGAUGAGAAGGUCUGACAUGAGGAUCACCCAUGUGCACUUCAUG”, the “apparent Kd” value by setting is: under setting [3], 103 nM; under setting [4], 320 nM.
Taken in the same sequence, the figures for “AAGAAGGACGCAGGAUAUCCAGGACCUCCCGCAGGAGAAGGGCGAAACAUGAGGAUCACCCAUACAUGAGGAUCACCCAUGUAA” were 33 nM and 36.3 nM.
For the sequence “AAAAAACAUGAGGAUCACCCAUGUAAAAAAAUGGGAGGAUAUCUGAAUUAAUUAAAUUAAGGAGAAGGCCUAAAAA”, the “apparent Kd” value was 239 nM under setting [1] and 31.9 nM under setting [2].
With “ACAAAUGGAGGAUAUACAUGAGGAUCACCCAUGUAUAUCCUACAUGUGUGAUAAUCAUGUAGAAGGCCAUUUGA”, the “apparent Kd” value reads like this: under setting [3], 14 nM; under setting [4], 12.3 nM.
The matching figures for “UCAUGAAGGACAGGAUAUGGACAUGAGGAUCACCCAUGUACAUGGGAUUAUAUACUGAAUUUAUACUAGAAGGGUUACAUAAAU”: 44.7 nM and 30.2 nM.
With “CCUCCCUGAGGAUAUCCACCCUCAUACAUGAGGAUCACCCAUGUUCAUCCCUGGGUACCCGGAGAAGGCAGAUUUC”, the “apparent Kd” value worked out at 154 nM under setting [3] and 165 nM under setting [4].
“AGUACUCAAAGAGUACGCGUAAGCACAUGAGGAUCACCCAUGUAGGAUAUGCUACUCAAAGAGUAGUAGAAGGACAUAUACCUC”: the “apparent Kd” value by setting is: under setting [3], 5.2 nM; under setting [4], 6.34 nM.
Regarding “CGUACACAUGAGGAUCACCCAUGUCAGAUUUGGUCAGGAUAUGGGCGGCAUCCGCUAUAGCCAGAAGGGACUGUUG”, the “apparent Kd” value reads like this: under setting [1], 173 nM; under setting [2], 204 nM.
On to “GGAUAGGACAGAGGAUAUACGUGCUAGAGAUACUAGCAAAAUUUCCUCACAUGAGGAUCACCCAUGUAGAAGGCUGUCCUAUCG”, for which the “apparent Kd” value by setting is: under setting [3], 46 nM; under setting [4], 954 nM.
As to “CGUACACAUGAGGAUCACCCAUGUCAGAUUUGGUCAGGAUAUGGGCGGCAUCCGCUAUUGCCAGAAGGGACUGUUG”, the “apparent Kd” value reads like this: under setting [1], 83.1 nM; under setting [2], 160 nM.
Taken in the same sequence, the figures for “CUGGUUCUCGUAGGAUAUGUAGGAUAUGCCUACAUGAGGAUCACCCAUGUUCGCAUGGCAGAAGGACAGAAGGACGAUCACCAG” were 55.6 nM and 15.4 nM.
“UGAUUUUCUUCUAACUAUCACCACAUGAGGAUCACCCAUGUCAAGGAUAUAGAGCGCGCUGGGUUCUAGAAGGUGGCGUGCCAA”: the “apparent Kd” value runs as follows: under setting [3], 7.52 nM; under setting [4], 6.47 nM.
“CCCGCGAUGUCAGGAUAUAGUCGGAGGUGCAGACUAGAAGGGACAUGAGGAUCACCCAUGUGCGUGAACAUUUGAAACCCGGGU”: the “apparent Kd” value is, setting by setting: under setting [3], 40.4 nM; under setting [4], 153 nM.
The matching figures for “CUUUAGUGAGGAUAUCAGUAGUAAUACAAUAGUAUUACUACUGAGAAGGCACAUGAGGAUCACCCAUGUUUCUC”: 31 nM and 136 nM.
Consider “CCCAGUUAGGAAGGAUAUUGUACAUGAGGAUCACCCAUGUAAUAAAUGAGGAUCUCGGAUGUAUACAAGAAGGUCCGGAUAGGC”, for which the “apparent Kd” value reads like this: under setting [3], 71.6 nM; under setting [4], 136 nM.
Consider “GGAGAUACAUGAGGAUCACCCAUGUAGGAUAUCGGGCAUAUAUAUGGCGAAAGCCAUAUAUAUGCCGAGAAGGGCGUACACACC”, for which the “apparent Kd” value stood at 8.12 nM under setting [3] and 7.62 nM under setting [4].
For “UGUCUGUCAGGAUAUCCAGAAGAGAAGAAAGUAAGAUGAGUGGAGAAGGGACAUGAGGAUCACCCAUGUAAUUA”, the “apparent Kd” value was found to be 31 nM under setting [3] and 36.4 nM under setting [4].
Taken in the same sequence, the figures for “GUCAGCUCGUGAGGAUAUACAACACUGCUUCGGCAGUGUAUGAAGAUCACAUGAGGAUCACCCAUGUAGAAGGCACGAGCUGAU” were 9.93 nM and 176 nM.
Taken in the same sequence, the figures for “ACAUGAGGAUCACCCAUGUUUUUUGGGUACUUUUGUUUCUGCAAGGAUAUGCAUUAUUUAUAUACGCAGAAGGUGCAUUACUUC” were 573 nM and 708 nM.
The matching figures for “AGUCGGAGCAGAGGAUAUAUACAUGAGGAUCACCCAUGUAAAUGAAUGAGCUGGAAACAGCAAGUAUAGAAGGCUGCUCCGACA”: 15.2 nM and 16 nM.
On to “GUGUACAGAGGAUAUACAAGAGGAGUUACGAAAGUAACUUCACAUGAGGAUCACCCAUGUAGAAGGCUGUACAC”, for which the “apparent Kd” value under setting [3] was 24.6 nM and the “apparent Kd” value under setting [4] is 39.5 nM.
The matching figures for “GCGUAAAAGAUCCUAUUUAUCUACAUGAGGAUCACCCAUGUGCAGGAUAUGCUAUAUUUAAUAUAGCAGAAGGGCAAUAACCGC”: 45.6 nM and 248 nM.
The matching figures for “AAAGUAAACGAAGGAUAUGGUUACAUGAGGAUCACCCAUGUAAUGGUUGUGAUAUUGAUUAAGUUCCAGAAGGUCGUAUACAUA”: 199 nM and 371 nM.
On to “UAAUCUCAGAUAGGAUAUAUAGGAUAACUUAAGACCUAACAUGAGGAUCACCCAUGUGAUUAUUCGUAGAAGGAUCAUUGAACC”, for which the “apparent Kd” value by setting is: under setting [1], 206 nM; under setting [2], 217 nM.
As for “AAUAUACAUGAGGAUCACCCAUGUUUUGGUGUAUGAGGAUAUAAAAACAAUUACAUAAAAUUAGAAGGCAUAACUA”, the “apparent Kd” value amounted to 28.2 nM under setting [1] and 24 nM under setting [2].
As for “AUUUUAUAACAAGGAUAUACUAAACAUGAGGAUCACCCAUGUAAUAUUAUGAGUGAGAGAGAGAAGUAGAAGGUGUAUUAUUUU”, the “apparent Kd” value came out at 102 nM under setting [3] and 128 nM under setting [4].
